ChEMBL document CHEMBL1148136, “Induction of quinone reductase by withanolides” (J Nat Prod, 2002)
Activity calls are given as the source filed them. No cut-off for these calls is given here.

Columns and labels:
[1] = Chemoprevention index, ratio of IC50 for mouse Hepa-1c1c7 cells to drug level required to induce 4-fold increase in quinone reductase activity in mouse Hepa-1c1c7 cells; format: functional
In short: (§1)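 Hepa 1c1c7 cells seeded at 4000 cells/mL, grown 24 h at 37 °C under CO2, then medium changed. Compounds added in 10% DMSO, serially diluted over 0.15-20 µg/mL, and incubated a further 48 h. QR measured as NADPH-dependent, menadiol-mediated MTT reduction to formazan. Protein by crystal violet at 595 nm in duplicate plates. Specific activity expressed relative to solvent control. CD = concentration giving 2-fold activity, CQ = 4-fold. CI = IC50/CD or IC50/CQ.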

[2] = Growth inhibition of mouse Hepa-1c1c7 cells by crystal violet staining; format: cell-based; settings: Mus musculus, Hepa-1c1c7
In short: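 Hepa 1c1c7 cells seeded at 4000 cells/mL and grown 24 h at 37 °C, then medium changed. Compounds added in 10% DMSO, serially diluted over 0.15-20 µg/mL, and exposed 48 h. Viability read by crystal violet staining at 595 nm. IC50 taken as the half-maximal inhibitory concentration of cell viability.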

[3] = Chemoprevention index, ratio of IC50 for mouse Hepa-1c1c7 cells to drug level required to double specific quinone reductase activity in mouse Hepa-1c1c7 cells; format: functional; in short: as §1
[4] = test system: Mus musculus; assay: Induction of quinone reductase activity in BALB/c mouse colon at 2.5 mg/0.2 ml/day administered intragastrically for 3 consecutive day; format: functional, organism-based
In short: (§2)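 BALB/c mice, n = 3, dosed intragastrically for 3 consecutive days at 2.5 mg per mouse per day in 0.2 mL sesame oil. Quinone reductase activity was then assessed in liver, lung, colon, stomach and mammary gland tissue, and the change in activity is reported for each organ.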

[5] = test system: Mus musculus; assay: Induction of quinone reductase activity in BALB/c mouse liver at 2.5 mg/0.2 ml/day administered intragastrically for 3 consecutive day; format: functional, organism-based; in short: as §2
[6] = test system: Mus musculus; assay: Induction of quinone reductase activity in BALB/c mouse lung at 2.5 mg/0.2 ml/day administered intragastrically for 3 consecutive day; format: functional, organism-based; in short: as §2
[7] = test system: Mus musculus; assay: Induction of quinone reductase activity in BALB/c mouse stomach at 2.5 mg/0.2 ml/day administered intragastrically for 3 consecutive day; format: functional, organism-based; in short: as §2
[8] = test system: Mus musculus; assay: Induction of quinone reductase activity in BALB/c mouse mammary gland at 2.5 mg/0.2 ml/day administered intragastrically for 3 consecutive day; format: functional, organism-based; in short: as §2

Row | SMILES | Ratio [1] | IC50 [2] | Ratio [3] | Activity [4] | Activity [5] | Activity [6] | Activity [7] | Activity [8]
1 | C[C@H]1C[C@H]([C@](C)(O)[C@H]2[C@@H](O)C[C@H]3[C@@H]4C[C@H]5O[C@]56[C@@H](O)C=CC(=O)[C@]6(C)[C@H]4CC[C@]23C)OC(=O)[C@@H]1C [WITHAPHYSACARPIN] | 2.5 | 4.8 µM | 11.1 | – | – | – | – | –
2 | CC1=C(C)[C@]2(OC1=O)[C@H](O)[C@@H](C)[C@]1(O)CC[C@H]3[C@@H]4CC=C5CC=CC(=O)[C@]5(C)[C@H]4C[C@@]2(O)[C@@]31C [JABOROSALACTONE P] | – | > 42.7 µM | >57 | inactive | inactive | inactive | inactive | inactive
3 | C[C@H]1C[C@H]([C@](C)(O)[C@H]2CC[C@H]3[C@@H]4C[C@H]5O[C@]56[C@@H](O)C=CC(=O)[C@]6(C)[C@H]4CC[C@]23C)OC(=O)[C@@H]1C | 1.4 | 5.5 µM | 7.8 | – | – | – | – | –
4 | CC1=C(C)[C@]2(OC1=O)C(=O)C(C)=C1CC[C@H]3[C@@H]4C[C@H]5O[C@]56CC=CC(=O)[C@]6(C)[C@H]4C[C@@]2(O)[C@]13C [JABOROSALACTONE 1] | 6.3 | 8.08 µM | 28.9 | – | – | – | – | –
5 | C[C@@H](c1ccc2c(c1)CC[C@H]1[C@H]2[C@@H]2O[C@@H]2[C@@]2(O)CC=CC(=O)[C@]12C)C1C[C@]2(C)O[C@]2(C)[C@H](O)O1 (some centres undefined) [NICANDRENONE] | 1.1 | 42.9 µM | 4.1 | – | – | – | – | –
